≈ marks a conversion by molar mass, not a printed value.
Columns and labels:
Bacillus subtilis = test: Antimicrobial activity against Bacillus subtilis ATCC 6633 by broth dilution assay; type: functional
Procedure, shortened: (§1)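 Conventional broth dilution run on the seven terrestrial pathogenic bacterial strains, with ciprofloxacin as positive control.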

Micrococcus = test: Antimicrobial activity against Micrococcus tetragenus ATCC 13623 by broth dilution assay; type: functional; procedure, shortened: as §1
A549 = test: Cytotoxic activity against human A549 cells by MTT assay; type: functional, cell-based
Procedure, shortened: (§2)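 MTT viability read-out on mouse melanoma B16F10 and human lung adenocarcinoma A549 lines, with epirubicin as positive control. Activity is given as IC50.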

Escherichia coli = test: Antimicrobial activity against Escherichia coli ATCC 25922 by broth dilution assay; type: functional; procedure, shortened: as §1
Bacillus cereus = test: Antimicrobial activity against Bacillus cereus ATCC 14579 by broth dilution assay; type: functional; procedure, shortened: as §1
Staphylococcus = test: Antimicrobial activity against Staphylococcus albus ATCC 8799 by broth dilution assay; type: functional; procedure, shortened: as §1
Kocuria rhizophila = test: Antimicrobial activity against Kocuria rhizophila ATCC 9341 by broth dilution assay; type: functional; procedure, shortened: as §1
[1] = Cytotoxic activity against mouse B16F10 cells by MTT assay; type: functional, cell-based; settings: B16-F10; procedure, shortened: as §2
Staphylococcus aureus = test: Antimicrobial activity against Staphylococcus aureus ATCC 6538 by broth dilution assay; type: functional; procedure, shortened: as §1
[2] = Bacillus subtilis, ATCC 6633, read-out: MIC
[3] = Micrococcus, ATCC 13623, read-out: MIC
[4] = Escherichia coli, ATCC 25922, read-out: MIC
[5] = Bacillus cereus, ATCC 14579, read-out: MIC
[6] = Staphylococcus, ATCC 8799, read-out: MIC
[7] = Kocuria rhizophila, ATCC 9341, read-out: MIC
[8] = Staphylococcus aureus, ATCC 6538, read-out: MIC

MIC (Bacillus subtilis; [2]) [µM]	MIC (Micrococcus; [3]) [µM]	MIC (Escherichia coli; [4]) [µM]	MIC (Bacillus cereus; [5]) [µM]	MIC (Staphylococcus; [6]) [µM]	MIC (Kocuria rhizophila; [7]) [µM]	MIC (Staphylococcus aureus; [8]) [µM]	MIC (Bacillus subtilis) [µM]	MIC (Micrococcus) [µM]	MIC (Staphylococcus) [µM]	MIC (Kocuria rhizophila) [µM]	SMILES	IC50 (A549) [µM]	IC50 [1] [µM]	MIC (Bacillus cereus) [µM]	MIC (Staphylococcus aureus) [µM]	MIC (Escherichia coli) [µM]
> 10	> 10	> 10	> 10	> 10	> 10	> 10	–	–	–	–	COc1cc(O)c2c(c1)C(=O)c1cc(C)c(O)c(-c3c(OC)cc(O)c4c3C(=O)C3=C(C[C@@H](O)[C@@](C)(O)[C@@H]3O)C4=O)c1C2=O	> 10	> 10	–	–	–
> 10	> 10	> 10	> 10	> 10	> 10	> 10	–	–	–	–	COc1cc(O)c2c(c1)C(=O)c1cc(C)c(OS(=O)(=O)O)cc1C2=O	> 10	> 10	–	–	–
> 10	> 10	> 10	> 10	> 10	> 10	> 10	–	–	–	–	COc1cc2c(c(O)c1-c1c(OC)cc(O)c3c1C(=O)C1=C(C[C@@H](O)[C@@](C)(O)[C@@H]1O)C3=O)C(=O)C1=C(C[C@](C)(O)[C@H](O)C1)C2=O	–	–	–	–	–
> 10	> 10	> 10	7.9 (≈ 4.89 µg/mL)	> 10	> 10	> 10	–	–	–	–	COc1cc(O)c2c(c1-c1c(OC)cc(O)c3c1C(=O)c1cc(C)c(O)cc1C3=O)C(=O)C1=C(C2=O)[C@H](O)[C@@H](O)[C@@](C)(O)[C@@H]1O (single isomer, unassigned; atropisomer 1) [ALTERPORRIOL A/B]	–	–	–	–	–
> 10	> 10	> 10	8.3 (≈ 5.03 µg/mL)	> 10	> 10	> 10	–	–	–	–	COc1cc2c(c(O)c1-c1c(OC)cc(O)c3c1C(=O)C1=C(C[C@@H](O)[C@@](C)(O)C1)C3=O)C(=O)C1=C(C[C@](C)(O)[C@H](O)C1)C2=O	> 10	> 10	–	–	–
> 10	4.6 (≈ 1.31 µg/mL)	4.6 (≈ 1.31 µg/mL)	> 10	> 10	> 10	9.2 (≈ 2.62 µg/mL)	–	–	–	–	COc1cc(O)c2c(c1)C(=O)c1cc(C)c(O)cc1C2=O [MACROSPORIN]	> 10	> 10	–	–	–
> 10	> 10	> 10	> 10	> 10	> 10	> 10	–	–	–	–	COc1cc(O)c2c(c1)C(=O)c1cc(C)c(O)c(-c3c(OC)cc4c(c3O)C(=O)c3cc(O)c(C)cc3C4=O)c1C2=O [ALTERPORRIOL Q]	> 10	> 10	–	–	–
7.8 (≈ 2.37 µg/mL)	> 10	7.8 (≈ 2.37 µg/mL)	> 10	> 10	7.8 (≈ 2.37 µg/mL)	7.8 (≈ 2.37 µg/mL)	–	–	–	–	COc1cc(O)c2c(c1)C(=O)C1=C(C[C@@H](O)[C@@](C)(O)C1)C2=O [ALTERSOLANOL B]	> 10	> 10	–	–	–
> 10	> 10	> 10	> 10	> 10	> 10	> 10	–	–	–	–	COc1cc(O)c2c(c1-c1c(OC)cc(O)c3c1C(=O)C1=C(C[C@@H](O)[C@@](C)(O)[C@@H]1O)C3=O)C(=O)C1=C(C[C@@H](O)[C@@](C)(O)[C@@H]1O)C2=O	–	–	–	–	–
> 10	> 10	> 10	> 10	> 10	> 10	> 10	–	–	–	–	COc1cc(O)c2c(c1)[C@H](O)[C@@H]1[C@H](C[C@@H](O)[C@@](C)(O)[C@@H]1O)C2=O [ALTERSOLANOL L]	> 10	> 10	–	–	–
> 10	> 10	> 10	> 10	> 10	> 10	> 10	–	–	–	–	COc1cc(O)c2c(c1)[C@H](O)[C@@H]1C(=C[C@@H](O)[C@@](C)(O)[C@@H]1O)C2=O	> 10	> 10	–	–	–
> 10	> 10	> 10	> 10	> 10	> 10	> 10	–	–	–	–	COc1cc(O)c2c(c1)C(=O)c1cc(C)c(O)c(-c3c(OC)cc(O)c4c3C(=O)c3cc(C)c(O)cc3C4=O)c1C2=O (single isomer, unassigned; atropisomer 2)	–	–	–	–	–
3.9 (≈ 1.35 µg/mL)	7.8 (≈ 2.7 µg/mL)	3.9 (≈ 1.35 µg/mL)	> 10	3.9 (≈ 1.35 µg/mL)	> 10	3.9 (≈ 1.35 µg/mL)	–	–	–	–	COc1cc(O)c2c(c1)C(=O)C1=C(C[C@@H](OC(C)=O)[C@@](C)(O)C1)C2=O	> 10	> 10	–	–	–
8.8 (≈ 2.82 µg/mL)	> 10	> 10	> 10	> 10	> 10	> 10	–	–	–	–	COc1cc(O)c2c(c1)C(=O)C1=C(C[C@@H](O)[C@@](C)(O)[C@@H]1O)C2=O [ALTERSOLANOL C]	–	–	–	–	–
–	–	–	–	–	–	–	> 10	> 10	> 10	> 10	COc1cc(O)c2c(c1-c1c(OC)cc(O)c3c1C(=O)c1cc(C)c(O)cc1C3=O)C(=O)C1=C(C2=O)[C@H](O)[C@@H](O)[C@@](C)(O)[C@@H]1O (single isomer, unassigned; atropisomer 2) [ALTERPORRIOL A/B]	> 10	> 10	> 10	> 10	> 10
> 10	> 10	> 10	8.1 (≈ 4.59 µg/mL)	> 10	> 10	> 10	–	–	–	–	COc1cc(O)c2c(c1)C(=O)c1cc(C)c(O)c(-c3c(O)c(C)cc4c3C(=O)c3c(O)cc(OC)cc3C4=O)c1C2=O	> 10	> 10	–	–	–
> 10	> 10	7.3 (≈ 2.25 µg/mL)	> 10	> 10	> 10	> 10	–	–	–	–	COc1cc(O)c2c(c1)[C@H](O)[C@H]1C[C@](C)(O)[C@H](O)C[C@@H]1C2=O [TETRAHYDROALTERSOLANOL B]	–	–	–	–	–
> 10	> 10	> 10	> 10	8.9 (≈ 5.51 µg/mL)	> 10	> 10	–	–	–	–	COc1cc(O)c2c(c1)C(=O)c1cc(C)c(O)c(-c3c(OC)cc4c(c3O)C(=O)C3=C(C4=O)[C@@H](O)[C@](C)(O)[C@H](O)[C@H]3O)c1C2=O (single isomer, unassigned; atropisomer 1) [ALTERPORRIOL C]	> 10	> 10	–	–	–
> 10	> 10	> 10	> 10	> 10	> 10	> 10	–	–	–	–	COc1cc(O)c2c(c1)[C@H](O)[C@@H]1[C@@H](C2=O)[C@H](O)[C@@H](O)[C@@](C)(O)[C@@H]1O [AMPELANOL]	–	–	–	–	–
0.6 (≈ 0.199 µg/mL)	0.3 (≈ 0.0994 µg/mL)	0.3 (≈ 0.0994 µg/mL)	0.6 (≈ 0.199 µg/mL)	0.6 (≈ 0.199 µg/mL)	0.3 (≈ 0.0994 µg/mL)	0.16 (≈ 0.053 µg/mL)	–	–	–	–	O=C(O)c1cn(C2CC2)c2cc(N3CCNCC3)c(F)cc2c1=O [CIPROFLOXACIN]	–	–	–	–	–
> 10	> 10	9.8 (≈ 3.45 µg/mL)	> 10	> 10	> 10	> 10	–	–	–	–	COc1cc(O)c2c(c1)C(=O)[C@@]13O[C@]1(C2=O)[C@H](O)[C@@H](O)[C@@](C)(O)[C@@H]3O	> 10	> 10	–	–	–
> 10	> 10	> 10	> 10	> 10	> 10	> 10	–	–	–	–	COc1cc(O)c2c(c1)[C@H](O)[C@@H]1[C@H](C[C@@H](OC(C)=O)[C@@](C)(O)[C@@H]1O)C2=O	> 10	> 10	–	–	–

SMILES	MIC (Bacillus subtilis; [2]) [µM]	MIC (Micrococcus; [3]) [µM]	MIC (Escherichia coli; [4]) [µM]	MIC (Bacillus cereus; [5]) [µM]	MIC (Staphylococcus; [6]) [µM]	MIC (Kocuria rhizophila; [7]) [µM]	MIC (Staphylococcus aureus; [8]) [µM]	MIC (Bacillus subtilis) [µM]	MIC (Micrococcus) [µM]	MIC (Staphylococcus) [µM]	MIC (Kocuria rhizophila) [µM]	IC50 (A549) [µM]	IC50 [1] [µM]	MIC (Bacillus cereus) [µM]	MIC (Staphylococcus aureus) [µM]	MIC (Escherichia coli) [µM]
COc1cc(O)c2c(c1-c1c(OC)cc(O)c3c1C(=O)C1=C(C3=O)[C@@H](O)[C@H](O)[C@](C)(O)[C@H]1O)C(=O)C1=C(C2=O)[C@H](O)[C@@H](O)[C@@](C)(O)[C@@H]1O (single isomer, unassigned; atropisomer 2)	–	> 10	5 (≈ 3.35 µg/mL)	–	> 10	–	–	–	–	–	–	–	–	2.5 (≈ 1.68 µg/mL)	>10	–
COc1cc(O)c2c(c1)C(=O)C1=C(C2=O)[C@H](O)[C@@H](O)[C@@](C)(O)[C@@H]1O [ALTERSOLANOL A]	4.1 (≈ 1.38 µg/mL)	8.2 (≈ 2.76 µg/mL)	4.1 (≈ 1.38 µg/mL)	> 10	> 10	> 10	2.07 (≈ 0.696 µg/mL)	–	–	–	–	> 10	> 10	–	–	–
COc1cc(O)c2c(c1-c1c(OC)cc(O)c3c1C(=O)C1=C(C3=O)[C@@H](O)[C@H](O)[C@](C)(O)[C@H]1O)C(=O)C1=C(C2=O)[C@H](O)[C@@H](O)[C@@](C)(O)[C@@H]1O (atropisomer, axis not shown)	> 10	–	–	–	–	> 10	5 (≈ 3.35 µg/mL)	–	–	–	–	> 10	> 10	10 (≈ 6.71 µg/mL)	–	7.5 (≈ 5.03 µg/mL)

— ChEMBL document CHEMBL3352307, “Bioactive anthraquinone derivatives from the mangrove-derived fungus Stemphylium sp. 33231” (J Nat Prod, 2014)
